In ChEMBL document CHEMBL2040734, “Benzothiazoles: search for anticancer agents” (2012):

Columns and labels:
Format in all cases: functional
ACHN = assay: Cytotoxicity against human ACHN cells assessed as cell growth at 100 uM after 48 hrs by sulforhodamine B assay; conditions: read-out: Activity
Method in brief: (§1)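 NCI-60 five-dose screen. Cells were grown in RPMI 1640 with 5% FBS and 2 mM L-glutamine and preincubated 24 h. Compound (DMSO stock) was tested at 0.01, 0.1, 1, 10 and 100 µM for 48 h at 37 °C. Cells were fixed in situ with cold TCA (final 10%) and stained with 0.4% SRB. A515 was read, and percent growth was calculated against time-zero and control plates.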

DU-145 = assay: Cytotoxicity against human DU145 cells assessed as cell growth at 10 uM after 48 hrs by sulforhodamine B assay; conditions: DU-145, 48 h, read-out: Activity
Method in brief: (§2)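 Five-dose NCI panel run at 0.01, 0.1, 1, 10 and 100 µM. Cells were in RPMI 1640 with 5% FBS and 2 mM L-glutamine, seeded at 5000–40,000 cells/well and pre-incubated 24 h. Drug was diluted from a DMSO stock into medium with 50 µg/ml gentamicin. Exposure was 48 h at 37 °C, 5% CO2. Cells were fixed with cold TCA and stained with 0.4% SRB, read at 515 nm. Percent growth came from time-zero, control and test absorbances.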

MDA-MB-435 = assay: Cytotoxicity against human MDA-MB-435 cells assessed as cell growth at 0.1 uM after 48 hrs by sulforhodamine B assay; conditions: MDA-MB-435, 48 h, read-out: Activity
CAKI-1 = assay: Cytotoxicity against human Caki1 cells assessed as cell growth at 10 uM after 48 hrs by sulforhodamine B assay; conditions: CAKI-1, 48 h, read-out: Activity; method in brief: as §1
HCT-116 [1] = assay: Cytotoxicity against human HCT116 cells assessed as cell growth at 0.1 uM after 48 hrs by sulforhodamine B assay; conditions: HCT-116, 48 h, read-out: Activity; method in brief: as §2
SR = assay: Cytotoxicity against human SR cells assessed as cell growth at 0.01 uM after 48 hrs by sulforhodamine B assay; conditions: read-out: Activity
HL-60(TB) = assay: Cytotoxicity against human HL-60(TB) cells assessed as cell growth at 1 uM after 48 hrs by sulforhodamine B assay; conditions: HL-60, 48 h, read-out: Activity
Method in brief: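 NCI five-dose screen on the HL-60(TB) leukaemia line, grown in RPMI 1640 with 5% FBS and 2 mM L-glutamine and plated for 24 h before dosing. DMSO stocks were diluted in medium. Cells were exposed 48 h at 37 °C, then settled cells were fixed in 16% TCA (final) and stained with SRB, absorbance 515 nm. Percent growth = (Ti−Tz)/(C−Tz)×100, or (Ti−Tz)/Tz×100 when Ti<Tz.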

NCI-H460 [2] = assay: Cytotoxicity against human NCI-H460 cells assessed as cell growth at 100 uM after 48 hrs by sulforhodamine B assay; conditions: NCI-H460, 48 h, read-out: Activity
NCI-H460 [3] = assay: Cytotoxicity against human NCI-H460 cells assessed as cell growth at 0.01 uM after 48 hrs by sulforhodamine B assay; conditions: NCI-H460, 48 h, read-out: Activity
EKVX = assay: Growth inhibition of human EKVX cells after 48 hrs by sulforhodamine B assay
Method in brief: (§3)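 Adherent NCI-60 lines were grown in RPMI 1640 with 5% FBS and 2 mM L-glutamine, plated at 5000–40,000 cells/well and preincubated 24 h. They were then exposed to five concentrations (0.01–100 µM, from a DMSO stock) for 48 h at 37 °C, 5% CO2. Cells were fixed with cold TCA (10% final, 60 min, 4 °C) and stained with 0.4% SRB. Dye was solubilized in 10 mM Tris base and A515 read. GI50 was derived from time-zero, control and treated absorbances.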

SN12C = assay: Growth inhibition of human SN12C cells after 48 hrs by sulforhodamine B assay; conditions: for CC50: read-out: LC50 (the source's name); method in brief: as §3
SW-620 = assay: Cytotoxicity against human SW620 cells assessed as cell growth at 0.01 uM after 48 hrs by sulforhodamine B assay; conditions: SW-620, 48 h, read-out: Activity
SNB-75 = assay: Cytotoxicity against human SNB75 cells assessed as cell growth at 0.01 uM after 48 hrs by sulforhodamine B assay; conditions: SNB-75, 48 h, read-out: Activity
SF-539 = assay: Cytotoxicity against human SF539 cells assessed as cell growth at 1 uM after 48 hrs by sulforhodamine B assay; conditions: SF-539, 48 h, read-out: Activity
LOX IMVI = assay: Cytotoxicity against human LOXIMVI cells assessed as cell growth at 100 uM after 48 hrs by sulforhodamine B assay; conditions: read-out: Activity
SF-268 = assay: Cytotoxicity against human SF268 cells assessed as cell growth at 100 uM after 48 hrs by sulforhodamine B assay; conditions: SF-268, 48 h, read-out: Activity
TK-10 = assay: Cytotoxicity against human TK10 cells assessed as cell growth at 0.01 uM after 48 hrs by sulforhodamine B assay; conditions: TK-10, 48 h, read-out: Activity
MOLT-4 = assay: Cytotoxicity against human MOLT4 cells assessed as cell growth at 0.1 uM after 48 hrs by sulforhodamine B assay; conditions: MOLT-4, 48 h, read-out: Activity
A498 = assay: Cytotoxicity against human A498 cells assessed as cell growth at 0.01 uM after 48 hrs by sulforhodamine B assay; conditions: A498, 48 h, read-out: Activity; method in brief: as §1
SK-MEL-5 = assay: Cytotoxicity against human SK-MEL-5 cells assessed as cell growth at 1 uM after 48 hrs by sulforhodamine B assay; conditions: SK-MEL-5, 48 h, read-out: Activity
RPMI-8226 = assay: Growth inhibition of human RPMI8226 cells after 48 hrs by sulforhodamine B assay; conditions: RPMI-8226, 48 h; for CC50: read-out: LC50 (the source's name)
Method in brief: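 Leukemia suspension lines were grown in RPMI 1640 with 5% FBS and 2 mM L-glutamine and plated at 5000–40,000 cells/well with 24 h preincubation. They were treated at 0.01, 0.1, 1, 10 and 100 µM (DMSO stock) for 48 h at 37 °C. Settled cells were fixed with 80% TCA (16% final) and stained with 0.4% SRB in 1% acetic acid, then read at 515 nm. GI50 was calculated against time-zero and control wells.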

SK-OV-3 = assay: Cytotoxicity against human SKOV3 cells assessed as cell growth at 0.01 uM after 48 hrs by sulforhodamine B assay; conditions: SK-OV-3, 48 h, read-out: Activity
HCT-116 [4] = assay: Growth inhibition of human HCT116 cells after 48 hrs by sulforhodamine B assay; conditions: HCT-116, 48 h; for CC50: read-out: LC50 (the source's name); method in brief: as §3
OVCAR-3 = assay: Cytotoxicity against human OVCAR3 cells assessed as cell growth at 10 '-5 M after 48 hrs by sulforhodamine B assay; conditions: OVCAR-3, 48 h, read-out: Activity

| SMILES | growth at 100 µM (ACHN) [%] | growth at 10 µM (DU-145) [%] | growth at 0.1 µM (MDA-MB-435) [%] | growth at 10 µM (CAKI-1) [%] | growth at 0.1 µM (HCT-116 [1]) [%] | growth at 0.01 µM (SR) [%] | growth at 1 µM (HL-60(TB)) [%] | growth at 100 µM (NCI-H460 [2]) [%] | growth at 0.01 µM (NCI-H460 [3]) [%] | LC50 (EKVX) [µM] | TGI (EKVX) [µM] | TGI (SN12C) [µM] | CC50 (SN12C) [µM] | growth at 0.01 µM (SW-620) [%] | growth at 0.01 µM (SNB-75) [%] | growth at 1 µM (SF-539) [%] | growth at 100 µM (LOX IMVI) [%] | growth at 100 µM (SF-268) [%] | growth at 0.01 µM (TK-10) [%] | growth at 0.1 µM (MOLT-4) [%] | other results |
| --- | --- | --- | --- | --- | --- | --- | --- | --- | --- | --- | --- | --- | --- | --- | --- | --- | --- | --- | --- | --- | --- |
| Clc1cccc(Cl)c1Nc1nc2cccc(Cl)c2s1 | -100 | -96 | 87 | -90 | 99 | 100 | 63 | -39 | 102 | 4.26 | 1.4 | 2.12 | 4.85 | 97 | 82 | 77 | -21 | -56 | 98 | 109 | GI50 (EKVX): 0.299 µM; GI50 (SN12C): 0.772 µM; growth at 0.01 µM (A498): 85%; growth at 1 µM (SK-MEL-5): 50%; GI50 (RPMI-8226): 0.829 µM; TGI (RPMI-8226): 5.05 µM; CC50 (RPMI-8226): > 100 µM; growth at 0.01 µM (SK-OV-3): 101%; GI50 (HCT-116 [4]): 1.01 µM; TGI (HCT-116 [4]): 2.19 µM; CC50 (HCT-116 [4]): 4.75 µM; growth at 10 µM (OVCAR-3): -61.4% |
| Cc1ccc2nc(Nc3c(C)cccc3C)sc2c1 | 49 | 75 | 86 | 27 | 103 | 98 | 56 | 51 | 102 | > 100 | > 100 | > 100 | > 100 | 97 | 80 | 76 | 57 | 34 | 104 | 111 | growth at 0.01 µM (A498): 75%; growth at 1 µM (SK-MEL-5): 66%; GI50 (RPMI-8226): > 100 µM; TGI (RPMI-8226): > 100 µM; CC50 (RPMI-8226): > 100 µM; growth at 0.01 µM (SK-OV-3): 101%; GI50 (HCT-116 [4]): 2.3 µM; TGI (HCT-116 [4]): > 100 µM; CC50 (HCT-116 [4]): > 100 µM; growth at 10 µM (OVCAR-3): 18.7% |
